Screening results from PubChem BioAssay.
LYPLA2 counter – blocks human lysophospholipase 2, a PME1 counter-screen. O95372. recombinant LYPLA2, FP-Rh probe fluorescence polarization. inhibition, % at 5.9 µM. 0.38% of 320,000 active;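 active = inhibition above the screen-wide mean plus 3 SD, limit set per campaign, cut at about 26% in these data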;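 note: 0% = LYPLA2 with DMSO and 100% = wells lacking LYPLA2 enzyme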
Target sequence (O95372 whole entry, looked up): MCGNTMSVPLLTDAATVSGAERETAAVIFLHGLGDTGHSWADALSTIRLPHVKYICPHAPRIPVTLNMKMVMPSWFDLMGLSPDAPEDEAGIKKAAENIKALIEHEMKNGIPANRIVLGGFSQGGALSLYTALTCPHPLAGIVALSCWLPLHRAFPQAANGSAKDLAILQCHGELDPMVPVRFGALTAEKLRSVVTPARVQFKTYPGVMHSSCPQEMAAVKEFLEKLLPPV
RBBP9 inh – blocks human serine hydrolase RBBP9. O75884. recombinant RBBP9, FP-Rh probe fluorescence polarization. inhibition, % at 7.94 µM. 0.2% of 220,000 active. AID 1515;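 active = inhibition above the campaign mean of all tested compounds plus 3 SD, cut at about 14% in these data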;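 note: plate controls were DMSO wells with RBBP9 for no effect and wells lacking RBBP9 protein for full effect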
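Material: RBBP9 protein. Amount: RBBP9 at 2.5 µM in dispensed solution, before mixing. Schedule: 30 min then 45 min, 25 °C. Medium: Tris buffer pH 8.0, NaCl, Pluronic. Measured by: fluorescence polarization. Measure: percent inhibition from mP, scaled between DMSO and no-protein wells. Replication: one well per compound.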
Fam108B counter – counter-screen for RBBP9 inhibitors: inhibitors of mouse Fam108B | 0.33% of 300,000 active | inhibition, % at 9.51 µM | AID 1947 | recombinant Fam108B, FP-Rh probe fluorescence polarization;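 active = inhibition above the screen mean inhibition plus 3 SD, computed separately per campaign, cut at about 18% in these data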;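 note: inhibitors lower polarization as less probe binds the enzyme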
PME-1 primary – blocks human protein phosphatase methylesterase 1 | Q9Y570 | recombinant PME-1, FP-Rh probe fluorescence polarization | inhibition, % at 5.9 µM | 0.53% of 320,000 active;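 active = inhibition above the campaign mean of all compounds plus 3 SD, cut at about 26% in these data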;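 note: competitive labeling of PME-1 active site by serine hydrolase directed probe; 0% = PME-1 with DMSO and 100% = wells lacking PME-1 enzyme; inhibitors block probe labeling so polarization falls and inhibition rises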
Target sequence (Q9Y570 whole entry, looked up): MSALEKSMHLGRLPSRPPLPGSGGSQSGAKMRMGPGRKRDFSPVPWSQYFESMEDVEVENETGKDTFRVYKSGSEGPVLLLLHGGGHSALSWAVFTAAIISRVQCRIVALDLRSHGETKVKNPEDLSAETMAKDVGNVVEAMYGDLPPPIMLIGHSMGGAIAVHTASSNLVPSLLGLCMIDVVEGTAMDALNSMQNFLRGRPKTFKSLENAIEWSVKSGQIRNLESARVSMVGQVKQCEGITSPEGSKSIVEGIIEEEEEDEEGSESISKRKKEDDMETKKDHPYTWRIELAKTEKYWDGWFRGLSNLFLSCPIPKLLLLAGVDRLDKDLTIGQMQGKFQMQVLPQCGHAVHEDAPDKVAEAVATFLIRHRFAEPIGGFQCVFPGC
PAD4 FP inh – inhibitors of human PAD4; Q9UM07; AID 485272; recombinant PAD4, RCA probe fluorescence polarization; 0.41% of 330,000 active; inhibition, % at 6.36 µM;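 active = percent inhibition above a cutoff equal to the mean of all tested compounds plus 3 SD, cut at about 15% in these data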;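 note: 0% = PAD4 with RCA probe and DMSO and 100% = probe without PAD4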
LYPLA1 inh – counter-screen for PME1 inhibitors: inhibitors of human LYPLA1; recombinant LYPLA1, FP-Rh probe fluorescence polarization; inhibition, % at 5.9 µM; 0.16% of 320,000 active;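 active = inhibition above the mean of all tested compounds plus 3 SD, set per campaign, cut at about 14% in these data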;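 note: inhibitors block serine hydrolase probe labeling of LYPLA1 so polarization falls; 0% = enzyme with DMSO and 100% = wells lacking LYPLA1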
Fam108b inh conf – Fam108b (mouse) hydrolase inhibition, confirmation assay. inhibition, % at 9.51 µM. recombinant Fam108b, FP-Rh probe fluorescence polarization. shares compounds with Fam108B counter. 44% of 930 active;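 active = inhibition above a limit from the primary screen, the mean over all compounds plus 3 SD, cut at about 19% in these data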;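 note: 0% = median of active Fam108b wells and 100% = catalytically dead S170A mutant; inhibitors free the probe so polarization falls as inhibition rises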
Fam108b inh – mouse ABHD17B inhibition; shares compounds with Fam108B counter; recombinant Fam108b, gel-based ABPP, fluorophosphonate probe; inhibition, % at 20 µM; 44% of 260 active; AID 588649; in the data active = inhibition above about 40%
Numbers without * were called inactive; / = no result given; + = active, no number. Sampled rows, rich in hits. Any-hit rate of the full collection: about 1.3%.

SMILES	LYPLA2 counter	RBBP9 inh	Fam108B counter	PME-1 primary	PAD4 FP inh	LYPLA1 inh	Fam108b inh conf	others
CCOC(=O)c1sc(/N=C/N(C)C)c(C(=O)OCC)c1C	5	-8	4	-1	0	2	/
COc1ccccc1N1CCN(C(=O)C(=O)c2c[nH]c3ccccc23)CC1	3	/	0	-6	6	1	/
O=C(O)c1ccc(NC(=O)c2cccc(C(=O)Nc3ccc(C(=O)O)cc3)n2)cc1	19	/	21*	22	5	1	13
COC(=O)Cc1ccc(NC(=S)N2CCN(C(=O)C3CCCO3)CC2)cc1 (stereo not drawn)	4	/	3	4	-1	3	/
Brc1cnc2nc[nH]c2c1	-5	-7	5	2	1	-1	/
CCOc1nc(NC(=O)NS(=O)(=O)Oc2cccc(Cl)c2)nc(-c2ccccc2)n1	/	1	/	/	/	/	/
COc1cc2c(cc1OC)C(Nn1cnnc1)=NC1(CCCC1)C2	-8	-5	2	2	1	-4	/
S=C(NCCc1ccccc1)NCCN1CCOCC1	3	/	4	-6	0	0	/
CC1=Nc2ccccc2/C1=C\c1sc(Nc2ccc(C)cc2)nc1O	-2	-1	23*	52*	-3	-3	5
O=[N+]([O-])c1ccc(NN=Cc2ccccc2O)cc1	/	/	/	/	/	/	/	Fam108b inh=90*
COc1ccc(S(=O)(=O)NNC(=O)C2Cc3c(ccc4ccccc34)O2)cc1 (stereo not drawn)	-14	-3	-11	-10	-15	-8	/
CCCSc1nc(N)c(C#N)c(-c2ccc(C)cc2)c1C#N	2	-5	-3	2	0	1	/
CCN(CC(=O)Nc1ccccc1OC)CC(=O)Nc1sccc1C#N	-1	-4	0	3	-5	-2	/
Cc1cc(NC(=O)CC(CN(C)S(=O)(=O)c2ccccc2)c2ccccc2)no1 (stereo not drawn)	-1	2	4	-1	-3	-2	/
COc1ccc(NC(=O)CCS(=O)(=O)c2ccc(Cl)cc2)cc1	2	/	-4	1	1	0	/
Oc1nc(Nc2cccc(Cl)c2)sc1/C=C1\C=Nc2ccccc21	-11	1	34*	49*	-4	-3	33*	Fam108b inh=95*
Cc1ccc(Cn2c(C(C)Nc3nc(-c4ccc(Cl)c([N+](=O)[O-])c4)cs3)nc3cc(C(F)(F)F)ccc32)cc1 (stereo not drawn)	-1	/	-6	-9	-3	-6	/
CC(C)c1ccc(C2C3=C(CC(C)(C)CC3=O)NC3=C2C(=O)c2ccccc23)cc1 (stereo not drawn)	-3	2	23*	11	0	-9	4
CCCc1nnc(NC(=O)c2c(O)c3cccc4c3n(c2=O)CCC4)s1	2	/	-6	-12	-3	-1	/
C(=N\Nc1nc(-c2cccnc2)nc2ccccc12)/c1ccccc1	-10	-5	-1	-15	-5	-6	/
CC(=O)Nc1ccc(NS(=O)(=O)c2ccccc2)c2ccccc12	0	/	1	-3	-5	0	/
Oc1c(Br)cc(Br)c(/C=N/n2c(-c3ccccc3)n[nH]c2=S)c1Br	6	/	19*	38*	-6	2	16
CCn1nc([N+](=O)[O-])c(C(C#N)c2nc3cc(C(F)(F)F)ccc3s2)c(Cl)c1=O (stereo not drawn)	17	6	43*	56*	14	1	38*	Fam108b inh=65*
CCCCN(C(=O)C(C)Oc1cccc(Cl)c1)c1c(N)n(CCC)c(=O)[nH]c1=O (stereo not drawn)	0	/	5	-4	-3	-3	/
O=[N+]([O-])c1ccc(N=NNc2ccccc2)cc1	12	8	14	5	2	2	/
SMILES	LYPLA2 counter	RBBP9 inh	Fam108B counter	PME-1 primary	PAD4 FP inh	LYPLA1 inh	Fam108b inh conf	others
COc1cc(/C=N/NC(=O)c2ccc3c(c2)OCCO3)cc(Br)c1O	3	/	2	3	-5	1	/
O=C1/C(=C/C=C/c2ccco2)SC(=S)N1c1ccc(O)cc1	-14	6	19*	-10	-14	-16	-1
O=C(Nc1cccc(-c2csc(Nc3ccccc3)n2)c1)c1cc([N+](=O)[O-])cc(C(F)(F)F)c1	-5	/	37*	31*	1	-16	21*
O=C(NCCCN1CCOCC1)C(=O)N/N=C/c1ccc2c(c1)OCO2	-3	-2	2	1	-8	3	/
O=C1c2ccccc2C(=O)c2c([N+](=O)[O-])ccc(O)c21	10	1	31*	29*	14	8	36*	Fam108b inh=30
Oc1ccc(N=Cc2ccc(O)c(O)c2)cc1	14	-3	36*	47*	1	-3	1
CCCn1nc([N+](=O)[O-])c(C(C#N)c2nc3ccccc3o2)c(Cl)c1=O (stereo not drawn)	18	2	29*	27*	8	7	14
CCOc1cc(/C=C2\C(=O)N(c3nc(-c4ccc(Br)cc4)cs3)N=C2c2ccccc2)ccc1O	-17	-4	42*	10	-10	-17	42*	Fam108b inh=90*
Cc1c(O)ccc(C=NNc2nc(-c3cccnc3)nc3ccccc23)c1O	/	/	/	/	/	/	/	Fam108b inh=60*
O=c1oc(-c2cccs2)nc2c1cnn2-c1ccccc1	4	-7	20*	2	-1	2	23*
CSc1cccc(NS(=O)(=O)c2cn(C)cn2)c1	-10	/	2	0	-2	-3	/
CCOc1ccc(OCCC(=O)OCC(=O)Nc2ccc3c(c2)OCCO3)cc1	-5	/	1	-1	-3	1	/
Cc1cc(/C=C(/C#N)c2nc3ccccc3[nH]2)c(C)n1-c1cccc([N+](=O)[O-])c1	-16	-10	25*	7	-4	-22	-11
CC(/C=N/NC(=O)c1ccc(Cn2cc([N+](=O)[O-])cn2)o1)=C\c1ccccc1	0	/	-4	0	-5	-4	/
CC(C)C(C(=O)O)N1C(=O)/C(=C/C=C/c2ccco2)SC1=S (stereo not drawn)	-2	0	38*	-30	-5	-8	0
NC(=O)c1ccc(N=C2C(=O)Nc3ccc([N+](=O)[O-])cc32)cc1	9	1	24*	3	-2	1	4
CCN(CC)c1ccc2c(-c3ccc(S(=O)(=O)O)cc3S(=O)(=O)[O-])c3ccc(=[N+](CC)CC)cc-3oc2c1	-16	/	90*	+	/	-5	166*
COc1ccc(NS(=O)(=O)c2ccc(N/N=C(\C)c3ccncc3)c([N+](=O)[O-])c2)cc1	10	-5	23*	28*	4	-2	-3
Clc1ccc(C2Nc3cccc4cccc(c34)N2)cc1Cl	-5	/	24*	15	-4	-5	21*
Oc1cccc(NC(=S)N=Nc2c(O)[nH]c3ccc(Br)cc23)c1	1	9	24*	33*	0	-7	8
CCOc1cc(-c2c(C#N)c(N)nc3c2CCc2ccccc2-3)ccc1O	5	-9	-3	-4	-4	-5	/
